Results: ChEMBL document CHEMBL1128566, “Inhibition of human neutrophil elastase. 3. An orally active enol acetate prodrug” (J Med Chem, 1995)

Key:
Neutrophil elastase [1] = target: T1, Neutrophil elastase (Homo sapiens, UniProt P08246); experiment: Binding affinity for purified Human neutrophil elastase was determined in vitro.
T1 sequence (P08246 whole entry): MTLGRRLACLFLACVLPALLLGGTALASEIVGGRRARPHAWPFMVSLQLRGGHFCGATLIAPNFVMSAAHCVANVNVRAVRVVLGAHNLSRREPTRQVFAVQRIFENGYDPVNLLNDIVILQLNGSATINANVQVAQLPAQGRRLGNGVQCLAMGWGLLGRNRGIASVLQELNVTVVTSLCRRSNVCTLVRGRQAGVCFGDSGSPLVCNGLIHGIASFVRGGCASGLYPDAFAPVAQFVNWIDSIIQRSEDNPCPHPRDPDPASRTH

[2] = Half-life for the conversion of compound to ketone, was examined by 19F NMR spectroscopy in USP-simulated intestinal fluid, at 37 degree Centigrade.; type: ADME
Procedure, shortened: (§1)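 Simulated intestinal fluid at pH 7.5, held at 37 or 50 °C. Half-life taken for conversion of enol acetate to the corresponding ketone.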

[3] = Half-life for the conversion of compound to ketone, was examined by 19F NMR spectroscopy in human blood plasma, at 37 degree Centigrade.; type: ADME, tissue-based
Procedure, shortened: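 Human blood plasma incubated at 37 °C. Half-life measured for conversion of enol acetate to the corresponding ketone.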

Neutrophil elastase [4] = target: T1, Neutrophil elastase; experiment: Binding affinity for purified Human neutrophil elastase was determined in the presence of pig liver esterase, in vitro.
Procedure, shortened: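 Partially purified HNE assayed with 12.5 units porcine liver esterase added, at a fixed inhibitor level (66 nM, 100 nM, 133 nM or 1.67 μM, depending on compound). Time course followed; Ki taken from the final rate after the enol acetate was fully hydrolysed. Controls: elastase plus substrate, with or without esterase.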

Cricetinae gen. sp. = experiment: Ability to inhibit HNE-induced pulmonary hemorrhage, was examined in vivo in hamsters, after administering the compound orally 30 min prior to intratracheal instillation of 25 microg of HNE; type: functional
Procedure, shortened: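 Hamsters dosed po at various doses 30 min before intratracheal HNE (25 μg). Killed 1 h later; trachea cannulated and lavaged three times with saline (0.04 mL/g). Hemorrhage measured as BAL hemoglobin by spectrophotometry. One-way ANOVA with Dunnett's test against vehicle-treated animals (p ≤ 0.05). ED50 extrapolated from dose-response curves.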

[5] = Half-life for the conversion of compound to ketone, was examined by 19F NMR spectroscopy in USP-simulated gastric fluid, at 50 degree Centigrade.; type: ADME
Procedure, shortened: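 Simulated gastric fluid at pH 1.2 and 50 °C, followed for up to 12 h. Conversion of enol acetate to the parent ketone tracked to give a half-life.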

[6] = Half-life for the conversion of compound to ketone, was examined by 19F NMR spectroscopy in USP-simulated intestinal fluid, at 50 degree Centigrade.; type: ADME; procedure, shortened: as §1

Ki (Neutrophil elastase [1])	half-life [3]	Ki (Neutrophil elastase [4])	Compound	ED50 (Cricetinae gen. sp.)	also measured
	40 min		CC(=O)O/C(=C(\NC(=O)[C@@H]1CCCN1C(=O)[C@@H](NC(=O)c1ccc(C(=O)N2CCOCC2)cc1)C(C)C)C(C)C)C(F)(F)C(F)(F)F		half-life [2]: 396 min
> 2 µM	25 min	25 nM	CC(=O)O/C(=C(/NC(=O)[C@@H]1CCCN1C(=O)[C@@H](NC(=O)c1ccc(C(=O)N2CCOCC2)cc1)C(C)C)C(C)C)C(F)(F)C(F)(F)F	9 mg/kg	half-life [2]: 438 min; half-life [6]: 186 min
		25 nM	CC(C)C(=O)O/C(=C(/NC(=O)[C@@H]1CCCN1C(=O)[C@@H](NC(=O)c1ccc(C(=O)N2CCOCC2)cc1)C(C)C)C(C)C)C(F)(F)C(F)(F)F		
		25 nM	CCC(=O)O/C(=C(/NC(=O)[C@@H]1CCCN1C(=O)[C@@H](NC(=O)c1ccc(C(=O)N2CCOCC2)cc1)C(C)C)C(C)C)C(F)(F)C(F)(F)F		

The next lines start with the molecule.

Compound	Ki (Neutrophil elastase [1])	half-life [3]	Ki (Neutrophil elastase [4])	ED50 (Cricetinae gen. sp.)	also measured
CC(C)[C@H](NC(=O)c1ccc(C(=O)N2CCOCC2)cc1)C(=O)N1CCC[C@H]1C(=O)NCC(=O)C(F)(F)C(F)(F)F	150 µM				
CC(=O)O/C(=C(/NC(=O)[C@@H]1CCCN1C(=O)[C@@H](NC(=O)c1ccc(C(=O)N2CCOCC2)cc1)C(C)C)C(C)C)C(F)(F)F		15 min	16 nM	> 75 mg/kg	half-life [2]: 174 min; half-life [5]: 2460 min
CC(C)[C@H](NC(=O)OC(C)(C)C)C(=O)N1CCC[C@H]1C(=O)NC(C)(C)C(=O)C(F)(F)C(F)(F)F	> 50 µM				
CC(C)=C(NC(=O)[C@@H]1CCCN1C(=O)[C@@H](NC(=O)c1ccc(C(=O)N2CCOCC2)cc1)C(C)C)C(=O)C(F)(F)C(F)(F)F	8 µM				
CC(=O)O/C(=C(/NC(=O)[C@@H]1CCCN1C(=O)[C@@H](NC(=O)c1ccc(C(=O)NS(=O)(=O)c2ccc(Cl)cc2)cc1)C(C)C)C(C)C)C(F)(F)F	0.32 µM	10 min	3 nM	> 50 mg/kg	half-life [6]: 72 min
CC(C)C(NC(=O)[C@@H]1CCCN1C(=O)[C@@H](NC(=O)c1ccc(C(=O)N2CCOCC2)cc1)C(C)C)C(=O)C(F)(F)F (some centres not stated)				> 50 mg/kg	
CC(C)C(NC(=O)[C@@H]1CCCN1C(=O)[C@@H](NC(=O)c1ccc(C(=O)N2CCOCC2)cc1)C(C)C)C(=O)C(F)(F)C(F)(F)F (some centres not stated)				15 mg/kg	
CC(=O)O/C(=C(/NC(=O)[C@@H]1CCCN1C(=O)[C@@H](NC(=O)N1CCOCC1)C(C)C)C(C)C)C(F)(F)F	6.3 µM		150 nM		
